Reference: the EternaBench riboswitch data

Test system: MS2 coat protein
Test: apparent Kd, MS2 coat protein; higher = weaker binding; RNA-MaP array; FMN 200 µM where present
How it was run: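 The apparent Kd comes from binding curves fitted cluster by cluster, filtered, and summarised as a median. Those curves followed SNAP-549-labelled MS2 coat protein from 0.7 or 1.5 nM, doubling to 3 µM, on Illumina sequencing-chip clusters where stalled E. coli RNA polymerase had transcribed the designs, without and then with constant ligand. The buffer was 100 mM Tris-HCl pH 7.5, 80 mM KCl, 4 mM MgCl2, BSA, DTT, yeast tRNA and Tween-20, and green signal was normalised to red-channel RNA signal and control-cluster median Fmax.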

[1] = designed as: OFF switch for flavin mononucleotide, no ligand
[2] = ligand present: flavin mononucleotide, designed as: OFF switch for flavin mononucleotide
[3] = designed as: ON switch for flavin mononucleotide, no ligand
[4] = ligand present: flavin mononucleotide, designed as: ON switch for flavin mononucleotide

Row | Sequence | apparent Kd [1] [nM] | apparent Kd [2] [nM] | apparent Kd [3] [nM] | apparent Kd [4] [nM]
1 | UUAUUUUGUCAAGGAUAUGUAGUAUUGAUUUGAAAACAUGAGGAUCACCCAUGUAUAUGGUGGGAACAGAAGGUGAAUGUUGAA | 311 | 290 |  | 
2 | AUUAUUUAUAGUUAUUGGUAAUUGACAGAAGGUGAAAGUGUCACAUGAGGAUCACCCAUGUUCUUCAAGGAUAUGUUGGUUUAC |  |  | 37.6 | 8.4
3 | GAGAAGAGUAUAGGAUAUUAAGAAACAUGAGGAUCACCCAUGUAGUGAGUGUGAGAAGGGUAGGAGGUGGUAGGAGGAUCCAGG |  |  | 22.3 | 16.4
4 | CAAUUUAUAACAGGAUAUGUAUUACAAUAGUUAAUAGAAGGGUUUAAUACAUGAGGAUCACCCAUGUCAUGUGUCAUAAUUACC | 33.5 | 28.8 |  | 
5 | GGACGUGUCGUUUACAUGAGGAUCACCCAUGUCGAUAGACAUGAGGAUAUGGAUCCGAAUCGGAUCCAGAAGGCAUGCACGUCC |  |  | 260 | 26.8
6 | GCUCUGCGAGGAUAUACAUGAGGAUCACCCAUGUGCGAGUUACUUGUGAGGUCGGUUGGUAGAAGGCGCGGAGG | 106 | 89.8 |  | 
7 | GGUUGUCAUAGUCAUCCUUUACGUACAUGAGGAUCACCCAUGUAGGAUAUGCUACUCAAAGAGUAGCAGAAGGGCGUGUGUCUU | 23.1 | 25.5 |  | 
8 | ACGUGUCGUGUAGGAUAUGACACAGGAAACUGGUCAGAAGGACAUGAGGAUCACCCAUGUAAAAUGUUUAAGAAUGACGUAUGC | 49.3 | 94.9 |  | 
9 | GCACAUGGCAUAGGAUAUAGAAGUAUACAUUAUAUAGGUAGUGUCACAACACUAGAAGGAUGAAACAUGAGGAUCACCCAUGUA |  |  | 16.2 | 12.3
10 | GAGUGGCAAGGAUAUACAGUGGAGAGGAUGGCAAGAGGUGGACAUGAGGAUCACCCAUGUAGAAGGUGCAGAGA | 154 | 235 |  | 
11 | CGCCCGGGAGGAUAUCCAAUAUAUGACAUGAGGAUCACCCAUGUUUCCACUCGUACCUCCGGAGAAGGCCCGGCGC | 22.2 | 22.4 |  | 
12 | UGGGUAAAUGUAGGAUAUCCAUAUUAAUAAUAUGGAGAAGGACAUGAGGAUCACCCAUGUACAGGGAAUUACCCAUUUCCUCUC | 80.1 | 287 |  | 
13 | GUCAGCUCGUGAGGAUAUACAGCACUGCUUCGGCAGUGUAUUAAGAUCACAUGAGGAUCACCCAUGUAGAAGGCACGAGCUGAU | 28.1 | 599 |  | 
14 | GCUGCAAAGUAAGGAUAUGCCUAGGAAACCUAGGCAGAAGGUACAUGAGGAUCACCCAUGUUAACGCAAAGCGAAUAAAGCAGC | 18.1 | 24.1 |  | 
15 | GUGUAGAUAGGAUAUGCAUGAGUCUAGCGAAGCUAGGCUCUACAUGAGGAUCACCCAUGUAGAAGGGUCUACAC | 20.6 | 17.2 |  | 
16 | GGCGGGAAUGAGAAGGGUCACAUGAGGAUCACCCAUGUGCUCUUCGCCGUGACAGGAUAUCAUCGCCGCCAGGUUAGAUUUUUG | 7.83 | 30.9 |  | 
17 | CGCUAAUAAAUAGUAAUAAUUGUACAGGAUAUGUUACAUGAGGAUCACCCAUGUAUUGGGUAAGAACAGAAGGGUAUAUUAGCG | 433 | 229 |  | 
18 | GACAUUAUAGGAUAUACAUGAGGAUCACCCAUGUCCGGCGGCCACCGCCAUUCACUGUGUAGAAGGGUAGUUUG | 87.9 | 68.8 |  | 
19 | GUGCUUGUCGGAGGAUAUGGUUACAUGAGGAUCACCCAUGUUAUGCUUGGUUACUUGUUUAGUUUCCAGAAGGUCGAUUAGUUG | 61 | 145 |  | 
20 | UGAGUGCGUGUUAGGAUAUGGUUUGGUAUUUCGGGCUAGAAGGGACAUGAGGAUCACCCAUGUAAUUGAUAGGU | 47 | 53 |  | 
21 | CUCUUGUGAGGAUAUGCUGCUCGUCACGAAAGUGAUGAGUAGCAGAAGGCACAUGAGGAUCACCCAUGUAAAUA | 93.7 | 21.7 |  | 
22 | AAUAACAGAGGAUAUACUGUUUUAUGUGUUUGUUAUUUUGAACAUGAGGAUCACCCAUGUAGAAGGCUGAGUAA | 27.8 | 28.4 |  | 
23 | AUACCACGAGGAUAUCGUCUAUUCCACAUGAGGAUCACCCAUGUUAUCCAUGUUUCGUUUCGAGAAGGCGUGGGUU | 59.9 | 42.9 |  | 
24 | CGAGCUGCUGUGAGGAUAUACCUAUGGAUGCGUGGGUAGAAGGCACAUGAGGAUCACCCAUGUCCUGCAGCUCG | 42.1 | 241 |  | 

Row | Sequence | apparent Kd [1] [nM] | apparent Kd [2] [nM] | apparent Kd [3] [nM] | apparent Kd [4] [nM]
25 | GUAUAUAGUGUGAGGAUAUGCUGGUCCUUGGAUCAGCAGAAGGCACAUGAGGAUCACCCAUGUAGUUAAAUAUA | 34.4 | 82 |  | 
26 | UGUCGGAGCAGAGGAUAUUACAUGAGGAUCACCCAUGUAUGAACCAUUAGCUGGAAACAGCAAUGUAAGAAGGCUGCUCCGACA | 5.37 | 10.4 |  | 
27 | ACAUGUACAGGAUAUACAUGAGUGAUACACGUAUUUCCACUACAUGAGGAUCACCCAUGUAGAAGGGUACAUGA | 50.2 | 19.5 |  | 
28 | GUAGCUAUCGCAGGAUAUCCUCAGGCGAAAGCCACAUGAGGAUCACCCAUGUAAAUUAAGAAUUUGGAGAAGGGCGAUAGCUAC |  |  | 479 | 27.3
29 | GGUGGACAUGAGGAUCACCCAUGUGAGGAUAUCGGCUGGCUAGCGGCGGACGGCUUCUCGAGAAGGCGCAUUGU | 57.8 | 57.1 |  | 
30 | GUUAAGAACUAAGGAUAUUGAAUACAUAUGUUUAACAUGAGGAUCACCCAUGUGGGUUGCGGUAUCGAGAAGGUAGAAUAAUAG |  |  | 115 | 113
31 | CACAUUUUAACAGGAUAUGUAAGGUUGUUUAUUAUUGCAUUUACACUCAUUACAGAAGGGUUAUACAUGAGGAUCACCCAUGUG |  |  | 20.1 | 14.5
32 | CUCGGCGAGGGAGGAUAUCCCUAUGAGGCGGUGCAGCUCGGGAACAUGAGGAUCACCCAUGUAGCGGAGAAGGCCCAUACGCCU | 9.59 | 34.5 |  | 
33 | CAGUACUGAGGAUAUACAUGAGGAUCACCCAUGUGUUCCAGCUAGGAAACUAGCAGAAGUAGAAGGCAGUACUG | 24.6 | 441 |  | 
34 | GUACUGUAGUGAGGAUAUACGAGAUCGAUAGAUCGGCGAUCCAUAUAUACAUGAGGAUCACCCAUGUAGAAGGCACUUCAGUAC | 7.02 | 93.4 |  | 
35 | GGGAUCAUCGGAGGAUAUCAUGUAGAUACAUGAGGAUCACCCAUGUCGAUGGAGACAUCGGAGAUUGAGAAGGCCGAUGAUCCG |  |  | 741 | 28.9
36 | UGGUACUAGGGAGGAUAUGGGAAGAUACAUGAGGAUCACCCAUGUUUAAGAAUGCCGAGAGCCAACUAGAAGGCCCUAGUACCU |  |  | 120 | 16.7
37 | GGAUUACAUGAGGAUCACCCAUGUGAGGAUAUCGAUGUCCUCAAUGGAGUGCGGGACUCGAGAAGGCACUUGGA | 338 | 168 |  | 
38 | AACUUGCGCACAGGAUAUCCACGGAGCGGACGUGGAGAAGGGUGACAUGAGGAUCACCCAUGUACGUAAGUCUGGAUCACUUCC |  |  | 116 | 42.3
39 | UGACCCUGGAAGAGUGUUUAGACAUGAGGAUCACCCAUGUCUGAGGAUAUGCGGCAUCAAUAACAGCAGAAGGCAGACUUGGGU | 239 | 32.7 |  | 
40 | GGAGAACAUGAGGAUCACCCAUGUGGAUGGGCGCUAGGAUAUGCGAGAGGGUGAAGAGAAGCAGAAGGAGUGGAUA |  |  | 141 | 142
41 | UGGUACAUGGGAGGAUAUCCUCAUGAGACAUGAGGAUCACCCAUGUAUUAUAAGCCGAAAGGCAAGGAGAAGGCCCAUGUACCU |  |  | 90.2 | 19.5
42 | GUCAGCUCGUGAGGAUAUACAUGUGCUGGAGACAGCACUAAAGUUUUCACAUGAGGAUCACCCAUGUAGAAGGCACGAGCUGAU | 15.4 | 36 |  | 
43 | AAACCUAUAGGAUAUACAUGAGGAUCACCCAUGUUGCGAUUUUUUAGGUAACAGAUCCGUAGAAGGGUAGGUCA | 36.4 | 66.6 |  | 
44 | UAUCCGCUAGGAUAUACUAUAUUGUCCUCGUGAGUGAUGCUACAUGAGGAUCACCCAUGUAGAAGGAGCGCGUG | 27.3 | 30.6 |  | 
45 | UUAUACAUGAGGAUCUCCCAUGACAUGAGGAUCACCCAUGUGCAGGAUAUACGUGUUAUAAUAUAGUAGAAGGGCAGUCUAUAU | 36.8 | 104 |  | 
46 | UAUCGCAGUGCAGGAUAUCCAAGGUUUGGCGAAGGAGAAGGGCACGCGACAUGAGGAUCACCCAUGUAAAGUGUGGCGUCCUCU | 116 | 62.2 |  | 
47 | GUAUUUGAAGUAAGGAUAUGCCUCUGGAAACGGAGGUAGAAGGUACAUGAGGAUCACCCAUGUUUCUCUUUUGG | 16 | 23.3 |  | 
48 | AUCGGAAUGUAGAAGGGUGACAUGAGGAUCACCCAUGUUCAAAUGCGUUUUUCGGUAAUUGAUCCACAGGAUAUACUGUCCGUG |  |  | 631 | 485
